In ChEMBL document CHEMBL4689842, “EUbOPEN Chemogenomics Library wave 1” (2021):

Tested on: HEK-293T
Assay: Multiplex assay against HEK293T;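 as to Population Tubulin-Different-Phenotype (%): share of the cells with healthy nuclei that show this phenotype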
Assay type: toxicity, cell-based
Conditions: human
In short: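 Cells stained live at seeding with Hoechst33342, BioTracker Green Microtubule Cytoskeleton Dye, MitoTracker Red and Annexin V Alexa Fluor 680 were imaged on a CQ1 microscope at 37°C and 5% CO2 after compound addition. Their classification by CellPathfinder machine-learning gating ran from Hoechst high-intensity objects versus normal cells, to healthy, pyknosed or fragmented nuclei among normal cells, to mitotic or apoptotic among pyknosed cells. Tubulin, mitochondrial-mass and membrane-permeability phenotypes are per cents of healthy-nucleus cells.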

[1] = 12 h, 1 µM, compound concentration 1 uM, replicate 1
[2] = 12 h, 1 µM, compound concentration 1 uM, replicate 2
[3] = 12 h, 10 µM, compound concentration 10 uM, replicate 1
[4] = 12 h, 10 µM, compound concentration 10 uM, replicate 2
[5] = 24 h, 1 µM, compound concentration 1 uM, replicate 1
[6] = 24 h, 1 µM, compound concentration 1 uM, replicate 2
[7] = 24 h, 10 µM, compound concentration 10 uM, replicate 1
[8] = 24 h, 10 µM, compound concentration 10 uM, replicate 2
[9] = 48 h, 1 µM, compound concentration 1 uM, replicate 1
[10] = 48 h, 1 µM, compound concentration 1 uM, replicate 2
[11] = 48 h, 10 µM, compound concentration 10 uM, replicate 1
[12] = 48 h, 10 µM, compound concentration 10 uM, replicate 2

Cc1c(-c2ccc(O)cc2)n(Cc2ccc(OCCN3CCCCCC3)cc2)c2ccc(O)cc12 [BAZEDOXIFENE]
Population Apoptotic (%) [1]: 40% | Population Fragmented Nuclei (%) [1]: 15% | Population Healthy Nuclei (%) [1]: 32% | Population Hoechst High Intensity Objects (%) [1]: 16% | Population Membrane Permeable-Phenotype (%) [1]: 0% | Population Mitochondria Different-Phenotype (%) [1]: 93% | Population Mitotic Cells (%) [1]: 59% | Population Normal (%) [1]: 83% | Population Pyknosed Nuclei (%) [1]: 52% | Population Tubulin-Different-Phenotype (%) [1]: 77% | Population Apoptotic (%) [2]: 12% | Population Fragmented Nuclei (%) [2]: 10% | Population Healthy Nuclei (%) [2]: 43% | Population Hoechst High Intensity Objects (%) [2]: 6% | Population Membrane Permeable-Phenotype (%) [2]: 11% | Population Mitochondria Different-Phenotype (%) [2]: 36% | Population Mitotic Cells (%) [2]: 87% | Population Normal (%) [2]: 93% | Population Pyknosed Nuclei (%) [2]: 46% | Population Tubulin-Different-Phenotype (%) [2]: 38% | Total Cell Count [2]: 168 | Population Fragmented Nuclei (%) [3]: 14% | Population Healthy Nuclei (%) [3]: 8% | Population Hoechst High Intensity Objects (%) [3]: 21% | Population Membrane Permeable-Phenotype (%) [3]: 0% | Population Mitochondria Different-Phenotype (%) [3]: 90% | Population Normal (%) [3]: 78% | Population Pyknosed Nuclei (%) [3]: 77% | Population Tubulin-Different-Phenotype (%) [3]: 72% | Total Cell Count [3]: 161 | Population Apoptotic (%) [4]: 88% | Population Fragmented Nuclei (%) [4]: 9% | Population Healthy Nuclei (%) [4]: 7% | Population Hoechst High Intensity Objects (%) [4]: 10% | Population Membrane Permeable-Phenotype (%) [4]: 10% | Population Mitochondria Different-Phenotype (%) [4]: 100% | Population Mitotic Cells (%) [4]: 11% | Population Normal (%) [4]: 89% | Population Pyknosed Nuclei (%) [4]: 83% | Population Tubulin-Different-Phenotype (%) [4]: 100% | Total Cell Count [4]: 159 | Population Apoptotic (%) [5]: 44% | Population Fragmented Nuclei (%) [5]: 13% | Population Healthy Nuclei (%) [5]: 45% | Population Hoechst High Intensity Objects (%) [5]: 13% | Population Membrane Permeable-Phenotype (%) [5]: 5% | Population Mitochondria Different-Phenotype (%) [5]: 84% | Population Mitotic Cells (%) [5]: 55% | Population Normal (%) [5]: 86% | Population Pyknosed Nuclei (%) [5]: 40% | Population Tubulin-Different-Phenotype (%) [5]: 54% | Total Cell Count [5]: 180 | Population Apoptotic (%) [6]: 18% | Population Fragmented Nuclei (%) [6]: 8% | Population Healthy Nuclei (%) [6]: 50% | Population Hoechst High Intensity Objects (%) [6]: 8% | Population Membrane Permeable-Phenotype (%) [6]: 9% | Population Mitochondria Different-Phenotype (%) [6]: 40% | Population Mitotic Cells (%) [6]: 81% | Population Normal (%) [6]: 91% | Population Tubulin-Different-Phenotype (%) [6]: 53% | Total Cell Count [6]: 207 | Population Apoptotic (%) [7]: 96% | Population Fragmented Nuclei (%) [7]: 13% | Population Healthy Nuclei (%) [7]: 9% | Population Hoechst High Intensity Objects (%) [7]: 21% | Population Membrane Permeable-Phenotype (%) [7]: 0% | Population Mitochondria Different-Phenotype (%) [7]: 100% | Population Mitotic Cells (%) [7]: 3% | Population Normal (%) [7]: 78% | Population Pyknosed Nuclei (%) [7]: 76% | Population Tubulin-Different-Phenotype (%) [7]: 92% | Total Cell Count [7]: 175 | Population Apoptotic (%) [8]: 90% | Population Fragmented Nuclei (%) [8]: 9% | Population Healthy Nuclei (%) [8]: 5% | Population Hoechst High Intensity Objects (%) [8]: 8% | Population Membrane Permeable-Phenotype (%) [8]: 33% | Population Mitochondria Different-Phenotype (%) [8]: 88% | Population Mitotic Cells (%) [8]: 10% | Population Normal (%) [8]: 91% | Population Pyknosed Nuclei (%) [8]: 84% | Population Tubulin-Different-Phenotype (%) [8]: 88% | Total Cell Count [8]: 168 | Population Apoptotic (%) [9]: 39% | Population Fragmented Nuclei (%) [9]: 14% | Population Healthy Nuclei (%) [9]: 69% | Population Hoechst High Intensity Objects (%) [9]: 9% | Population Membrane Permeable-Phenotype (%) [9]: 3% | Population Mitochondria Different-Phenotype (%) [9]: 41% | Population Mitotic Cells (%) [9]: 60% | Population Normal (%) [9]: 90% | Population Pyknosed Nuclei (%) [9]: 16% | Population Tubulin-Different-Phenotype (%) [9]: 40% | Total Cell Count [9]: 275 | Population Apoptotic (%) [10]: 12% | Population Fragmented Nuclei (%) [10]: 3% | Population Healthy Nuclei (%) [10]: 75% | Population Hoechst High Intensity Objects (%) [10]: 2% | Population Membrane Permeable-Phenotype (%) [10]: 4% | Population Mitochondria Different-Phenotype (%) [10]: 19% | Population Mitotic Cells (%) [10]: 87% | Population Normal (%) [10]: 97% | Population Pyknosed Nuclei (%) [10]: 21% | Population Tubulin-Different-Phenotype (%) [10]: 32% | Total Cell Count [10]: 314 | Population Apoptotic (%) [11]: 91% | Population Fragmented Nuclei (%) [11]: 22% | Population Healthy Nuclei (%) [11]: 1% | Population Hoechst High Intensity Objects (%) [11]: 23% | Population Membrane Permeable-Phenotype (%) [11]: 0% | Population Mitochondria Different-Phenotype (%) [11]: 100% | Population Mitotic Cells (%) [11]: 8% | Population Normal (%) [11]: 76% | Population Pyknosed Nuclei (%) [11]: 75% | Population Tubulin-Different-Phenotype (%) [11]: 50% | Total Cell Count [11]: 178 | Population Apoptotic (%) [12]: 95% | Population Fragmented Nuclei (%) [12]: 20% | Population Healthy Nuclei (%) [12]: 6% | Population Hoechst High Intensity Objects (%) [12]: 9% | Population Membrane Permeable-Phenotype (%) [12]: 20% | Population Mitochondria Different-Phenotype (%) [12]: 90% | Population Mitotic Cells (%) [12]: 4% | Population Normal (%) [12]: 90% | Population Pyknosed Nuclei (%) [12]: 72% | Population Tubulin-Different-Phenotype (%) [12]: 90% | Total Cell Count [12]: 163
